Our source for the cytotoxicity values is ChEMBL document CHEMBL4513216, “Probing the Open Global Health Chemical Diversity Library for Multistage-Active Starting Points for Next-Generation Antimalarials” (ACS Infect Dis, 2020).

A short description of this series: Toxicity liver stage against HepG2, at 10uM. It counts as cell-based. Further details: test concentration 10 uM, cell line HepG2-A16-CD81EGFP. The following applies: human, HepG2-A16-CD81EGFP cells; read-out: INHIBITION
The method in brief: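 Uninfected HepG2-A16-CD81EGFP cells, 3 × 10^3 per well, 1536-well, plated on prespotted compound at 10 μM final, parasite-free screening media added to match infected plates; puromycin 10 μM positive, DMSO 0.5% negative; run in parallel with 48 h PbLuc assay at 37 °C, 5% CO2; viability by CellTiter-Glo luminescence, normalized to controls.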
For `O=C(NCC1(O)CCc2ccccc21)Nc1ccc2c(c1)OCO2` (configuration not stated), the cytotoxicity at 10 µM was -11.2%.

In the case of `CC(=O)N1CC2(CCN(C(=O)c3ccc4c(c3)OCCO4)CC2)C1`, the cytotoxicity at 10 µM is -11.8%.

For `CC(=O)N1CCOCC2(CCCNC2)C1` (configuration not stated), the cytotoxicity at 10 µM came to 0.081%.

Regarding `CCOC[C@@H]1CC[C@H]2[C@H](CCN2C(=O)c2cnccn2)O1`, the cytotoxicity at 10 µM was -10.6%.

For the compound `CNc1nc2c(s1)C(c1ccc(F)cc1Cl)CC(=O)N2` (configuration not stated), the cytotoxicity at 10 µM came out at 4.12%.

With `CO[C@H]1CCN(c2ncccn2)[C@H]1Cc1ccccc1`, the cytotoxicity at 10 µM is -12.9%.

As for `O=C1CCOC[C@]2(CN(Cc3ccccc3)C[C@H]2c2cccc(F)c2)N1`, the cytotoxicity at 10 µM is -0.0186%.

As to `Cc1cc(C(=O)N[C@@H]2CCC[C@@H](N3CCOCC3)[C@@H]2O)no1`, the cytotoxicity at 10 µM is -1.61%.

With `NC(=O)c1ccccc1Oc1cnc(C2CCCN2)cn1` (configuration not stated), the cytotoxicity at 10 µM turned out to be 0.288%.

In the case of `O=C(c1cnccn1)N1CCCC(Cc2cncc3ccccc23)C1` (configuration not stated), the cytotoxicity at 10 µM was -31.4%.

Consider `c1ccc(-c2cc(CNCCCN3CCCCC3)c3nnnn3c2)cc1`, for which the cytotoxicity at 10 µM was -30.6%.

Consider `Cc1cc(C(N)=O)nc(C2(C)CCCN2Cc2cnn(C)c2C)n1` (configuration not stated), for which the cytotoxicity at 10 µM is -20.6%.

As for `CCC(=O)N(CC(N)=O)Cc1cccc(Oc2ccccc2)c1`, the cytotoxicity at 10 µM is 9.66%.

For `CCC(CC)(CN)NC(C)c1ccccc1` (configuration not stated), the cytotoxicity at 10 µM was 4.02%.

As for `COCCCN(C)C(=O)c1nnn(-c2ccccc2Cl)c1C`, the cytotoxicity at 10 µM was determined as 9.38%.

On to `CC(C)(C)CN(CCC#N)C(=O)c1cccc(CN2CCCC2)c1`, for which the cytotoxicity at 10 µM worked out at 0.234%.

For the compound `O=C(c1cccc(F)c1)N(CCCO)S(=O)(=O)c1cccs1`, the cytotoxicity at 10 µM was 3.51%.

`CN(C1CCCCC1)S(=O)(=O)N1CCN(Cc2ccon2)CC1`: the cytotoxicity at 10 µM worked out at 6.75%.

For the compound `O=C(Cn1ccc(-c2ccccc2)n1)N1CCN(C(=O)C2CC2)CC1`, the cytotoxicity at 10 µM was -6.58%.

Take `Cc1nn(C)c2ncc(NC(=O)N3CCNC(=O)C3)cc12`: the cytotoxicity at 10 µM is -5.81%.

With `CSC1(CNC(=O)c2ccn(-c3ccccc3F)n2)CCOCC1`, the cytotoxicity at 10 µM was 0.243%.

In the case of `O=C(c1cccc(NCc2cccc(F)c2)c1)N1CCC(O)CC1`, the cytotoxicity at 10 µM stood at 5.84%.

On to `O=C(NCC1(c2cccs2)CCCCC1)N1CCOC(CO)C1` (configuration not stated), for which the cytotoxicity at 10 µM worked out at 0.75%.

For the compound `CCCc1csc(-c2ccc(S(C)(=O)=O)cc2)n1`, the cytotoxicity at 10 µM is -2.69%.

`O=C(NCC1CC(=O)N(CCc2ccccc2)C1)c1ccon1` (configuration not stated): the cytotoxicity at 10 µM is -5.22%.

Turning to `CC(C)(C)OC(=O)NCC1CCN(C(=O)c2ccccc2O)CC1`, the cytotoxicity at 10 µM was 8.53%.

In the case of `Cc1cc(NCCn2cccn2)n2ncnc2n1`, the cytotoxicity at 10 µM was -2.27%.

Take `Cc1cc(NC(=O)NC2CCCc3c2cnn3CCO)n(C)n1` (configuration not stated): the cytotoxicity at 10 µM was -15.7%.

`Cc1nc(C2CCCN(C(=O)c3cnc(C)s3)C2)no1` (configuration not stated): the cytotoxicity at 10 µM is 4.31%.

For the compound `COc1cc2c(nn1)CCN(CC(O)COc1ccc(C#N)cc1)C2` (configuration not stated), the cytotoxicity at 10 µM was -2.19%.

In the case of `O=C(NC1CCN(c2ccccc2OC(F)F)C1)c1c[nH]nn1` (configuration not stated), the cytotoxicity at 10 µM was -2.54%.

Consider `Cn1nnnc1SC1CCCN(c2ccccc2Cl)C1=O` (configuration not stated), for which the cytotoxicity at 10 µM is 3.71%.

Take `O=C(COc1ccc2c(c1)CCC2)N1CCCC1c1ccc[nH]1` (configuration not stated): the cytotoxicity at 10 µM is 6.54%.

As for `CCN(Cc1cnn(C)c1)C(=O)c1cc2ccccc2c(=O)[nH]1`, the cytotoxicity at 10 µM is -7.94%.

In the case of `O=C(Nc1ccccc1F)C1CSCN1C(=O)CCc1ccco1` (configuration not stated), the cytotoxicity at 10 µM is -4.31%.

Take `N#Cc1ccc(NCCCOCC2CCOC2)c(F)c1` (configuration not stated): the cytotoxicity at 10 µM stood at 1.1%.

On to `CCN(Cc1ccco1)C(=O)NCc1nnc2n1CCC2`, for which the cytotoxicity at 10 µM was -10.3%.

As to `O=C(c1cc(Cl)c2c(c1)OCO2)N1CCN(c2nccs2)CC1`, the cytotoxicity at 10 µM is -3.6%.

With `Cc1cccc(S(=O)(=O)NCC(C)N2CCN(C)CC2)c1Cl` (configuration not stated), the cytotoxicity at 10 µM was -4.52%.

As for `O=C(Cc1c[nH]c2ccccc12)N1CCN(C(=O)c2ccoc2)CC1`, the cytotoxicity at 10 µM was -2.15%.

As for `CN(Cc1nnc(C2CC2)n1C)C1CCN(CCc2cccs2)C1` (configuration not stated), the cytotoxicity at 10 µM was -8.71%.

For the compound `CC(=O)N1CCC2(CC1)C(=O)N(C)c1ccc(F)cc12`, the cytotoxicity at 10 µM was -116%.

On to `CCN1CCN(S(=O)(=O)N2CCC(OC)CC2)[C@H]2CS(=O)(=O)C[C@H]21`, for which the cytotoxicity at 10 µM was -1.6%.

Consider `Cc1nc(CN2CCC(c3cc(N4CCCC4)ncn3)CC2)cs1`, for which the cytotoxicity at 10 µM is -159%.

Turning to `CCC1CN(C(=O)c2ccc(O)c(C)c2)CCN1C(C)C` (configuration not stated), the cytotoxicity at 10 µM stood at 1.68%.

For the compound `O=C(O)C1(Cc2cccc(Cl)c2)CCCN(c2ncnc3[nH]ccc23)C1` (configuration not stated), the cytotoxicity at 10 µM stood at 3.63%.

On to `CC(CCn1cccn1)N1CCC(n2cc(C(C)(C)N)nn2)CC1` (configuration not stated), for which the cytotoxicity at 10 µM is -4.78%.

In the case of `COc1nccc(N2CC[C@H](N3CCOCC3)[C@H](CCCO)C2)c1C#N`, the cytotoxicity at 10 µM is -148%.

For `COc1cc(F)c(CN2CC[C@@](O)(C3CC3)[C@H](C)C2)cc1OC`, the cytotoxicity at 10 µM was 0.0489%.

Consider `CCNC(=O)[C@@H]1C[C@H](n2cc(CC3CCCCC3)nn2)CN1`, for which the cytotoxicity at 10 µM is 1.06%.

Take `O=C(NC1CC1)C1CNCCN1C(=O)CCOc1ccccc1` (configuration not stated): the cytotoxicity at 10 µM was found to be 2.08%.

Take `CCCN1CCCC2(CCN(S(=O)(=O)N3CCC(OC)CC3)C2)C1=O` (configuration not stated): the cytotoxicity at 10 µM is 1.48%.

Take `COCC(=O)N1CCC(Oc2cccc(C)c2)CC1`: the cytotoxicity at 10 µM is -4.25%.

As for `CC(Cn1ccnc1)NCc1nncn1C1CCCCC1` (configuration not stated), the cytotoxicity at 10 µM was -4.54%.

Turning to `Cc1nc[nH]c1CN1CCCC(CNC(=O)c2ccncn2)C1` (configuration not stated), the cytotoxicity at 10 µM was -0.334%.

`CC(C)c1cnc(N2C[C@H](CO)C[C@H](CN3CCOCC3)C2)nc1`: the cytotoxicity at 10 µM was -7.45%.

In the case of `COc1ccc(C(C(=O)O)N2CCC(Cn3cccn3)CC2)c(OC)n1` (configuration not stated), the cytotoxicity at 10 µM is -9.46%.

Take `Cc1cccc(CN2CCN(C(=O)[C@@H]3CSCN3C)CC2)c1`: the cytotoxicity at 10 µM was -8.56%.

`CN(C)CC(C)(C)Cn1cnc(-c2ccccc2)c1-c1cccc(O)c1`: the cytotoxicity at 10 µM was -5.53%.

Regarding `CCc1ncc(CN2CCC(Oc3ccccc3OC)CC2)cn1`, the cytotoxicity at 10 µM was -8.17%.

As to `O=C(NCCCc1ccccn1)c1cn(CCN2CCNCC2)nn1`, the cytotoxicity at 10 µM was -3.54%.

Regarding `CCN1CCN(C[C@@H]2CN(c3ncc(Cl)cc3Cl)C[C@@H]2CO)CC1`, the cytotoxicity at 10 µM is -6%.

For `O=c1[nH]c(NC2CCCC2)nc2nccc(-c3ccco3)c12`, the cytotoxicity at 10 µM was determined as 0.74%.

`Cc1ccc(N2CCN(C(=O)COc3ncccn3)CC2)nn1`: the cytotoxicity at 10 µM was -0.233%.

For the compound `Cc1ccsc1C(CNC(=O)c1cc(=O)c2ccccc2[nH]1)N(C)C` (configuration not stated), the cytotoxicity at 10 µM is -2.89%.

As to `COc1cc(N2CCCC(c3nccn3CCN(C)C)C2)nc(N)n1` (configuration not stated), the cytotoxicity at 10 µM was -9.6%.

As for `COc1cccc(C)c1C(=O)N1C[C@@H](CN(C)C)[C@@H](CO)C1`, the cytotoxicity at 10 µM was -10.4%.

As for `COc1ccc(OCc2nc(C(=O)N3CC[C@H](O)[C@@H](O)C3)co2)cc1`, the cytotoxicity at 10 µM is -5.42%.

With `COCCNc1nc(C2CCCC2)nc2c1CCNCC2`, the cytotoxicity at 10 µM is -6.4%.

As for `CC(C)Oc1ccc(CNC(=O)CCN2C(=O)CCC2=O)cc1F`, the cytotoxicity at 10 µM is -7.27%.

For `Cc1nc(-c2ccc(Cl)s2)sc1C(=O)NC(C)(C)C(N)=O`, the cytotoxicity at 10 µM was -3.04%.

For `CC(C)c1noc(C(C)N2CCN(CCCN3CCCC3=O)CC2)n1` (configuration not stated), the cytotoxicity at 10 µM was -14.3%.

`Cc1cc(CNc2ccccc2Cl)no1`: the cytotoxicity at 10 µM was -7.77%.

For `CC(C)(C)n1cc(C(=O)N2CCN(Cc3cccnc3)CC2)cn1`, the cytotoxicity at 10 µM is -7.51%.

On to `CCc1nccn1C1CCCN(C(=O)c2ccc(NC3CC3)nc2)C1` (configuration not stated), for which the cytotoxicity at 10 µM is -11.3%.

As for `Cc1noc(C)c1C(=O)NCC(c1ccsc1)N(C)C` (configuration not stated), the cytotoxicity at 10 µM is -14.2%.

In the case of `CS(=O)(=O)NCCCNC(=O)NCc1ccccc1`, the cytotoxicity at 10 µM was -3.54%.

`CCOc1c(Br)cc(/C=C/c2ncc(C(=O)O)s2)cc1OC`: the cytotoxicity at 10 µM is -1.26%.

As to `CC(O)CN1CCC(CNCc2cccc(C(=O)N(C)C)c2)CC1` (configuration not stated), the cytotoxicity at 10 µM was -12.8%.

Take `Cc1cc(C)n(CC2CN(Cc3noc(C4CC4)n3)CCO2)n1` (configuration not stated): the cytotoxicity at 10 µM worked out at 2.79%.

Consider `Cc1oc(C)c(C(=O)NCc2cccc(C(N)=O)c2)c1C`, for which the cytotoxicity at 10 µM was -15.8%.

On to `Cn1cnnc1C1CCCN(C(=O)COc2ccccc2Cl)C1` (configuration not stated), for which the cytotoxicity at 10 µM was -14.2%.

Turning to `Cc1cc(CN(C)C(=O)NC2CCC(O)CC2)no1` (configuration not stated), the cytotoxicity at 10 µM was -0.252%.

For `Cc1cc(CN(C)C(=O)NC2CCCC2)no1`, the cytotoxicity at 10 µM was -5.85%.

In the case of `O=C(CCCOc1ccc(F)cc1)N1CCCC(n2cccn2)C1` (configuration not stated), the cytotoxicity at 10 µM was 4.23%.

Regarding `CN(C)CCn1c(=O)n(C)c(=O)c2ccccc21`, the cytotoxicity at 10 µM was -1.48%.

On to `C[C@@H]1CN(Cc2ccccn2)C[C@]12CCN(Cc1cccnc1)C2=O`, for which the cytotoxicity at 10 µM is -4.54%.

Take `O=c1ccc2c(n1Cc1ccncc1)CCN(Cc1ccoc1)CC2`: the cytotoxicity at 10 µM is -149%.

For the compound `O=C1Nc2ccccc2C12CCN(Cc1ccccn1)CC2`, the cytotoxicity at 10 µM was -3.45%.

For `Cc1cccc(C(=O)N2C[C@@H]3CCN(C(C)C)C[C@@H]3C2)c1`, the cytotoxicity at 10 µM is -2.16%.

Turning to `COc1ccc(-c2n[nH]cc2CNC2CCN(C3CC3)CC2)cc1`, the cytotoxicity at 10 µM stood at 1.75%.

As for `CCS(=O)(=O)N1C[C@@H]2CN(Cc3ccco3)CCO[C@@H]2C1`, the cytotoxicity at 10 µM is -122%.

As to `Cc1cnc(C(=O)N2CCC3(CCN(Cc4ccccn4)C3=O)C2)cn1` (configuration not stated), the cytotoxicity at 10 µM was -140%.

`CCCN1C[C@@H]2CC[C@H]1CN(Cc1cccc(O)c1)C2`: the cytotoxicity at 10 µM is -122%.

As for `Cn1cc(-n2cc3nc(N4CCOCC4)[nH]cc-3c2=O)cn1`, the cytotoxicity at 10 µM was 7.36%.

With `COCCN1C(=O)[C@@H]2CC[C@H]1CN(c1nccc(C)n1)C2`, the cytotoxicity at 10 µM is 9.73%.

For `CS(=O)(=O)CCC(=O)N1C[C@H]2CC[C@@H](C1)N(Cc1ccccc1)C2=O`, the cytotoxicity at 10 µM was -0.0119%.
